Series [1] has as its target CYP2C9 (Homo sapiens, UniProt P11712). Description: Inhibition of human CYP2C9 using diclofenac as substrate at 10 uM. It is filed as ADME. The following applies: probe diclofenac.
The target in series [2] is T1, 5-hydroxytryptamine receptor 2A (Homo sapiens, UniProt P28223). Description: Agonist activity at human 5-HT2A receptor expressed in HEK293 cells assessed as calcium flux by FLIPR assay. It is filed as functional, cell-based. On the technique in general: Calcium flux is commonly read through the fluorescence of an indicator in the cells.
T1 sequence (P28223 whole entry): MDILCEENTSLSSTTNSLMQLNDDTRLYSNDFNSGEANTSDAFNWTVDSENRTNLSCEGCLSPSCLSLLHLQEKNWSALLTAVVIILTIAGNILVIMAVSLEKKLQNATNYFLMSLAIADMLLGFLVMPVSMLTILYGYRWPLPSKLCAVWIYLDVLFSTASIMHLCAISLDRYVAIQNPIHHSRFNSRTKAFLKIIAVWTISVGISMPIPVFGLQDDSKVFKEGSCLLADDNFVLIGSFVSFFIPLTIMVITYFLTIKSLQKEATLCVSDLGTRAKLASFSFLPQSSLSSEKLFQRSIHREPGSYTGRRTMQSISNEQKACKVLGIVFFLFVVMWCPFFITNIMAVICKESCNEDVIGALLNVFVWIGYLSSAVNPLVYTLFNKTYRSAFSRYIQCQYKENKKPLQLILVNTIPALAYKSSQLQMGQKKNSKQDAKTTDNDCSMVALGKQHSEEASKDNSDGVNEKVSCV
Series [3] deals with Alpha-2A adrenergic receptor (Homo sapiens, UniProt P08913). Description: Binding affinity to adrenergic alpha-2A receptor (unknown origin).
Sequence of Alpha-2A adrenergic receptor (P08913 whole entry): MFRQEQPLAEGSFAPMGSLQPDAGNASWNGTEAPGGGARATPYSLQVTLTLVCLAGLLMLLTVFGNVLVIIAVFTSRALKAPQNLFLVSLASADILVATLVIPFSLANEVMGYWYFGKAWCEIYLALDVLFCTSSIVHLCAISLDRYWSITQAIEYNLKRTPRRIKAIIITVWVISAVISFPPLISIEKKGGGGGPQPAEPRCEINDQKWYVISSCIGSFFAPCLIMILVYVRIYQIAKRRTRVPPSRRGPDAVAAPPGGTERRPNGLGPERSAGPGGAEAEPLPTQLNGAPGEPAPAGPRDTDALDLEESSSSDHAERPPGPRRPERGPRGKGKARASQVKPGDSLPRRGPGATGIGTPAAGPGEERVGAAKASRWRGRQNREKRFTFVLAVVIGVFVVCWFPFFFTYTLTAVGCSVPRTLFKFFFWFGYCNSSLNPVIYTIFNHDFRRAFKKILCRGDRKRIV
For series [4], the target named is T2, hERG (KCNH2) (Homo sapiens, UniProt Q12809). Briefly: (§1) Inhibition of human ERG channel expressed in CHO cells at […] by patch clamp method. It is filed as cell-based. The following applies: CHO cells expressing human ERG channel.
T2 sequence (Q12809 whole entry): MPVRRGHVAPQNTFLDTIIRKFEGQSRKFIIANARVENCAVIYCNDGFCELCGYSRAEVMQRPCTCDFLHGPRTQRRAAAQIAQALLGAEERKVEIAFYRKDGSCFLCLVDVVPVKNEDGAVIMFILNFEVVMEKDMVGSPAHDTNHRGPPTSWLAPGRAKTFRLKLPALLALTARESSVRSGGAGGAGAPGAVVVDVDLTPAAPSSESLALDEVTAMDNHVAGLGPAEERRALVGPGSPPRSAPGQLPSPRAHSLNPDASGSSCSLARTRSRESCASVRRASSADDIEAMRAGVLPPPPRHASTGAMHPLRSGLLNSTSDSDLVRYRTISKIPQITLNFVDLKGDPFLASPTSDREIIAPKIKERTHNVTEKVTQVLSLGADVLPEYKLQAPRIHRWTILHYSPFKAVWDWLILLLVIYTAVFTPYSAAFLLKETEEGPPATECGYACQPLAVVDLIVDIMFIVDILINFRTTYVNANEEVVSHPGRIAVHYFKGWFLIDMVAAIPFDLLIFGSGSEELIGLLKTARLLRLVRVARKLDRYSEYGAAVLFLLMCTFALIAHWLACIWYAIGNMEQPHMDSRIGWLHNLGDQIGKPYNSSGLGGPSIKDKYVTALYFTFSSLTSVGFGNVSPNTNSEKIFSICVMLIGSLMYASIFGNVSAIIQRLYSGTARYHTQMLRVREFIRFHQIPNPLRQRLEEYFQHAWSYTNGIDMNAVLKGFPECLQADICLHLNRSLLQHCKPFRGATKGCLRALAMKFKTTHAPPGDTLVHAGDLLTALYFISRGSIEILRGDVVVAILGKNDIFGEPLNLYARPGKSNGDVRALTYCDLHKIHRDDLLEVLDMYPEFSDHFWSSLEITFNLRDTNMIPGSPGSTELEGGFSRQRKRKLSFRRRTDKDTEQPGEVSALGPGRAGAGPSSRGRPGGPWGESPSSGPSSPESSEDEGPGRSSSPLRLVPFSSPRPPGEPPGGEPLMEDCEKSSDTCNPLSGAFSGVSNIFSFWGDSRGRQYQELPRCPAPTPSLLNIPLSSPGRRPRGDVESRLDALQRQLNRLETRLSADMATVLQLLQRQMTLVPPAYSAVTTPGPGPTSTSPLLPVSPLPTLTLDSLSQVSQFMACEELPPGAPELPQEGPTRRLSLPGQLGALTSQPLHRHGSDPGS
Series [5] has as its system Mus musculus. Briefly: Antipsychotic activity in C57BL/6J mouse assessed as reduction of amphetamine-induced locomotor activity at 10 to 20 mg/kg, ip administered 15 mins prior to amphetamine challenge measured for 105 mins by open field test relative to vehicle-treated control. It is filed as functional, organism-based.
Series [6] deals with T2, hERG (KCNH2). Description: Inhibition of human ERG channel expressed in CHO cells at 10 uM by patch clamp method. It is filed as cell-based. The following applies: CHO cells expressing human ERG channel. The procedure, abridged: (§2)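 hERG current recorded in CHO cells by automated patch clamp; percent inhibition at 0.37, 1.1, 3.3, 10 and 30 µM.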
Series [7] addresses 5-hydroxytryptamine receptor 2B (Homo sapiens, UniProt P41595). Briefly: Agonist activity at human 5-HT2B receptor expressed in HEK293 cells assessed as calcium flux at 10 uM by FLIPR assay. It is filed as functional, cell-based. Put shortly: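 Flp-In-293 cells stably expressing human 5-HT2A, 5-HT2B or 5-HT2C-INI, grown in DMEM with 10% dialyzed FBS, then plated for 24 h in 1% dialyzed FBS. Cells were loaded 1 h at 37 °C with calcium dye in Hepes-buffered HBSS, pH 7.40, containing 2.5 mM probenecid. FLIPR read 10 s baseline, then 120 s after drug addition.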

Series [8] addresses T1, 5-hydroxytryptamine receptor 2A. Description: Agonist activity at human 5-HT2A receptor expressed in HEK293 cells assessed as calcium flux by FLIPR assay relative to 5-HT. It is filed as functional, cell-based. Put shortly: (§3)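 Flp-In-293 cells stably expressing human 5-HT2A, 5-HT2B or 5-HT2C-INI; grown 24–48 h in DMEM/10% dialyzed FBS, plated on poly-L-Lys at 12000 cells/well in 1% dialyzed FBS for 24 h. Loaded 1 h at 37 °C with calcium dye in HBSS, 20 mM Hepes pH 7.40, 2.5 mM probenecid.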

The target in series [9] is T3, 5-hydroxytryptamine receptor 2C (Homo sapiens) (UniProt P28335).
T3 sequence (whole entry): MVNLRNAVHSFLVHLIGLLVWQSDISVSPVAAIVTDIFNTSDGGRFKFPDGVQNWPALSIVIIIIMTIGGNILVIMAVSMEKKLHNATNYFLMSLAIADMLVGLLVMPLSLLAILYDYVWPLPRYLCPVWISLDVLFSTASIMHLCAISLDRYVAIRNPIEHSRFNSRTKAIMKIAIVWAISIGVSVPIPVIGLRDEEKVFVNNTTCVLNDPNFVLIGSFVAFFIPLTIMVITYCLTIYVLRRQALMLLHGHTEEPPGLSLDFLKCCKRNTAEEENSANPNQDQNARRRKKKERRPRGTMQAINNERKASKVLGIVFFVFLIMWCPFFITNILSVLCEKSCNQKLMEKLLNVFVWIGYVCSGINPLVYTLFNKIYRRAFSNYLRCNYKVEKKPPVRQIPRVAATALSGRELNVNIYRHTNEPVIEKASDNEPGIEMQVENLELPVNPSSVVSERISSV
Description: Agonist activity at human 5-HT2C receptor expressed in HEK293 cells assessed as calcium flux by FLIPR assay relative to 5-HT. It is filed as functional, cell-based. The procedure, abridged: as §3

For series [10], the species on record is Homo sapiens. Briefly: Selectivity ratio of EC50 for human 5-HT2A receptor to EC50 for human 5HT2C receptor.
Series [11] concerns the target Voltage-gated inwardly rectifying potassium channel KCNH2 (Homo sapiens, UniProt Q12809). Briefly: Inhibition of human ERG channel expressed in CHO cells by patch clamp method. It is filed as cell-based. The following applies: human, cho. For orientation: Patch clamp records ionic current or voltage across a cell membrane.
The target in series [12] is T2, hERG (KCNH2). The series is described as §1. The following applies: CHO cells expressing human ERG channel. It is filed as cell-based. This is another data set of the same source.
For series [13], the target named is T4, 5-hydroxytryptamine receptor 2C (Homo sapiens, UniProt P28335).
T4 sequence (P28335 whole entry): T3 sequence (whole entry)
Briefly: Agonist activity at human 5-HT2C receptor expressed in HEK293 cells assessed as calcium flux by FLIPR assay. It is filed as functional, cell-based.

The target of series [14] is T5, CYP2B6 (Homo sapiens, UniProt P20813).
T5 sequence (P20813 whole entry): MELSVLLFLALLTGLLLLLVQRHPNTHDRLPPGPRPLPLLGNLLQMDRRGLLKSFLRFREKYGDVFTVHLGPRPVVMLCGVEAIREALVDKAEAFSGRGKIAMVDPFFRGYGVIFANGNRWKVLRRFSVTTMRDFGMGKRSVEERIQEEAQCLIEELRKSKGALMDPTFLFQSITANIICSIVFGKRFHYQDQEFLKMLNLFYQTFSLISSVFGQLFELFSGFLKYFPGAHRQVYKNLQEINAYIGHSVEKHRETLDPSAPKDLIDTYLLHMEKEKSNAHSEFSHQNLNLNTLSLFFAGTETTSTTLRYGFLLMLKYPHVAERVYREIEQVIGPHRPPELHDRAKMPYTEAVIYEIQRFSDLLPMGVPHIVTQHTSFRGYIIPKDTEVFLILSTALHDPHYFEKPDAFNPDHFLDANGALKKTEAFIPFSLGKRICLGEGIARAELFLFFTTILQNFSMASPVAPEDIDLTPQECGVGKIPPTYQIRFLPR
Briefly: Inhibition of human CYP2B6 using bupropion as substrate at 10 uM. It is filed as ADME. The following applies: probe bupropion.

Series [15] addresses T2, hERG (KCNH2). Briefly: Inhibition of human ERG channel expressed in CHO cells at 30 uM by patch clamp method. The following applies: CHO cells expressing human ERG channel. It is filed as cell-based. The procedure, abridged: as §2
Series [16] addresses CYP2C19 (Homo sapiens, UniProt P33261). Briefly: Inhibition of human CYP2C19 using omeprazole as substrate at 10 uM. It is filed as ADME. The following applies: probe omeprazole.
Series [17] has as its target T2, hERG (KCNH2). Briefly: Inhibition of human ERG channel expressed in CHO cells at 3.3 uM by patch clamp method. It is filed as cell-based. The following applies: CHO cells expressing human ERG channel. The procedure, abridged:
as §2

The target in series [18] is CYP2D6 (Homo sapiens, UniProt P10635). Description: Inhibition of human CYP2D6 using dextromethorphan as substrate at 10 uM. It is filed as ADME. The following applies: probe dextromethorphan.
Sequence of CYP2D6 (P10635 whole entry): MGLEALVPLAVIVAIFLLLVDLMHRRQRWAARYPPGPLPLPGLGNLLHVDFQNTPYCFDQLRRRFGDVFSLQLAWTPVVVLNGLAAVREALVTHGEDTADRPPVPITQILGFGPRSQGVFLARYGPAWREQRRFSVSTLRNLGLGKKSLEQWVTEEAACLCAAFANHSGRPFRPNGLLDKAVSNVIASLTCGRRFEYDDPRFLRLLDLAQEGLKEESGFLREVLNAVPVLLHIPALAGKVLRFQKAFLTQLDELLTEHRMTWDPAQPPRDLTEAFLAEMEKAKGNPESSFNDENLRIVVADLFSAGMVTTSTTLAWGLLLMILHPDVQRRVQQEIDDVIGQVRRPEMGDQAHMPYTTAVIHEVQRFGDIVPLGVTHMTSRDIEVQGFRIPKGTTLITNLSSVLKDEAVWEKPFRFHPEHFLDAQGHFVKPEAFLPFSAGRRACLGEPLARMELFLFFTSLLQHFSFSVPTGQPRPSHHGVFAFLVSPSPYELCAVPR
Series [19] concerns the target CYP3A4 (Homo sapiens, UniProt P08684). Briefly: Inhibition of human CYP3A4 using midazolam as substrate at 10 uM. It is filed as ADME. The following applies: probe midazolam. The procedure, abridged:
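Human liver microsomes with test compound at 10 µM; percent inhibition determined using bupropion (2B6), dextromethorphan (2D6) or midazolam (3A/3A4) as probe substrates.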

Usually inhibition stands for the change of the read-out against control, counted positive when it falls. Read a high inhibition as strong suppression. As usually defined, the EC50 is the midpoint of the concentration-response curve. As usually defined, the Ki is the equilibrium dissociation constant of an inhibitor or competing ligand from its target. Higher therefore signals a looser hold on the target. The Emax is the greatest response seen or fitted, relative to the assay's reference.

The source made the active and inactive calls. No cut-off for these calls is given here.

Sequence of Voltage-gated inwardly rectifying potassium channel KCNH2 (Q12809 whole entry): as the sequence (Q12809 whole entry) above
Sequence of 5-hydroxytryptamine receptor 2B (P41595 whole entry): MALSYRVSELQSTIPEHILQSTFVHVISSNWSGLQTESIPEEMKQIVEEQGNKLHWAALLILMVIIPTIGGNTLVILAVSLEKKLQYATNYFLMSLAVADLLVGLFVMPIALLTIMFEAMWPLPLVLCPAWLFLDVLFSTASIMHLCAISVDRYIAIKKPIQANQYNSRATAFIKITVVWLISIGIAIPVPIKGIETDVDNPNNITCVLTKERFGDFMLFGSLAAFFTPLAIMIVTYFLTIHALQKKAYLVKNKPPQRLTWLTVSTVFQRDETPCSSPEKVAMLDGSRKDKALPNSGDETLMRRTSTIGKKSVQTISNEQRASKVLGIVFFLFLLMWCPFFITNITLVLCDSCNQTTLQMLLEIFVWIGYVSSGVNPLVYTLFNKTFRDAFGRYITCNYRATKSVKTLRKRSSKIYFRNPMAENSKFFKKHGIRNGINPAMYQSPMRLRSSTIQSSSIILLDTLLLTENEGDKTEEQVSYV
Sequence of CYP2C9 (P11712 whole entry): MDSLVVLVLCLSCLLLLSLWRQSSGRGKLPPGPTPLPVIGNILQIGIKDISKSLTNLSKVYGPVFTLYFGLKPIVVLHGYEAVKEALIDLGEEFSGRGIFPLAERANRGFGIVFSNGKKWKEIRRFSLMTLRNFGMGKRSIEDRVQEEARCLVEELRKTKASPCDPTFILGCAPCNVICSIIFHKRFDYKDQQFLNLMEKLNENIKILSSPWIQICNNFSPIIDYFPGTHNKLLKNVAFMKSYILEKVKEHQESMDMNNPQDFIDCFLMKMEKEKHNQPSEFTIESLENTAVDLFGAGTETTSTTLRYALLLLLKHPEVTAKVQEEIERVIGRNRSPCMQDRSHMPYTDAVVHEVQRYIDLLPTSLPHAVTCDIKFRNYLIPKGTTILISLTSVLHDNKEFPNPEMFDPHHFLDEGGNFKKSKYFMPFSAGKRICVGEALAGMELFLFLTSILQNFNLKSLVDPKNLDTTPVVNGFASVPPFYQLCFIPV

In the case of `Cl.NC[C@H]1C[C@@H]1c1cc(F)ccc1OCCF`, the inhibition at 10 µM turned out to be 16% in series [1]; 25% in series [6]; 6% in series [14]; 26% in series [16]; 24% in series [18]; 10% in series [19]. Besides, the 50% effective concentration (EC50) in series [2] was 359 nM; in [13], 3.4 nM. The inhibition constant Ki in [3] is under 1000 nM. The inhibition at […] was determined as 11% in series [4] and 6% in series [12]. For the same compound, the outcome in series [5] was Active. Moreover, the result in series [7] was inactive. Further, the maximal response (Emax) in series [8] was found to be 76%; in series [9], 89%. Further, the Ratio EC50 in [10] is over 100. Besides, the “inhibition (INH)” value in [11] is reported as “Dose-dependent effect”. For the same compound, at 30 µM the inhibition in series [15] was 35%. The inhibition at 3.3 µM in [17] worked out at 15%.
